Screening results (PubChem BioAssay)
Calb FLC: affects C. albicans growth with fluconazole; growth inhibition, % (no concentration beside the values); 300,000 compounds, 0.57% hits; C. albicans CaCi-2 (fluconazole-resistant clinical isolate) + fluconazole, Alamar Blue growth, 48 h;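 active means growth inhibition above about 58% in most replicates, limit read from the data, passing the limit was not always enough; inconclusive means exactly half the replicates above a set limit; inactive means most replicates below a set limit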;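 further: all wells also contain fluconazole at 8 µg/ml as a sub-toxic cotreatment; 0% = median of DMSO wells and 100% = median of geldanamycin control wells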
NLRP3 yeast inh: inhibitors of NALP3 inflammasome in yeast; Yeast reconstituted NLRP3/ASC/caspase-1, beta-gal luminescence, 24 h; inhibition, % at 10 µM; 330,000 compounds, 0.39% hits; AID 2825;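 active means inhibition of 50% or more; inactive means inhibition below 50%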;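 further: plate controls were induced DMSO wells for no effect and uninduced yeast grown without galactose for full effect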
ATG4B inh: ATG4B (human) cysteine protease inhibition; inhibition, % at 8.33 µM; ATG4B cleavage of LC3-PLA2, NBD-HPC fluorescence, 1 h; AID 504462; 340,000 compounds, 0.51% hits; in the data active means inhibition above about 40%
Target sequence (Q9Y4P1 whole entry, looked up): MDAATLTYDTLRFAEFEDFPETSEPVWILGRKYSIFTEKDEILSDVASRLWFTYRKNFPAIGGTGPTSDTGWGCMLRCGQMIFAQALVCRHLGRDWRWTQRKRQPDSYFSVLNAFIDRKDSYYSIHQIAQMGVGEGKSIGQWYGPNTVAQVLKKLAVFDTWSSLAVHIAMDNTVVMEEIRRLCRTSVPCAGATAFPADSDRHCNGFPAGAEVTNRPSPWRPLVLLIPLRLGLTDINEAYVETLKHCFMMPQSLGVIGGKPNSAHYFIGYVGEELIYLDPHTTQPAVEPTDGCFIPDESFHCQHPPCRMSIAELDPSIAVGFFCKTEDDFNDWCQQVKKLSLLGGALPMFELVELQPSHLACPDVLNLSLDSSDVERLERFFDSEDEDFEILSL
ALR H2O2 inh: blocks human ALR sulfhydryl oxidase activity. P55789. purified ALR, DTT oxidation, H2O2 HRP-luminol luminescence. inhibition, % (concentration not given with the values). 290,000 compounds, 3.8% hits. AID 485317;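 active means mean replicate inhibition above about 79%, with every replicate also reaching it, limit read from the data; inconclusive means only one of the two criteria met; inactive means mean below limit and not every replicate reaching it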
Target sequence (P55789 whole entry, looked up): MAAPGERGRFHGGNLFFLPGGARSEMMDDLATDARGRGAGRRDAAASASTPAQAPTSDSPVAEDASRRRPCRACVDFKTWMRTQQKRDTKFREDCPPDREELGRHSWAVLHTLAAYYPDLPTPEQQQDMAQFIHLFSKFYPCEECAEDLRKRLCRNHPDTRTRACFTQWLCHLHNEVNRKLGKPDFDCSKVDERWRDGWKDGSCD
NALP1 yeast inh: inhibitors of NALP1 inflammasome in yeast. S. cerevisiae NALP1/ASC/caspase-1 growth, X-gal OD620, 72 h. inhibition, % at 10 µM. 280,000 compounds, 0.61% hits; in the data active means inhibition mostly above about 24%, no sharp cut-off; inactive means mostly below about 32%
UCH37 DUB inh: human UCH37 deubiquitinating enzyme inhibition; inhibition, % (concentration not given with the values); Q9Y5K5; 330,000 compounds, 0.33% hits; AID 588478; purified proteasome/UCH37, Ub-AMC cleavage fluorescence;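 active means mean inhibition over replicate wells above about 20%, limit read from the data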;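 further: 0% = compound-free wells with enzyme and 100% = wells lacking proteasome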
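Test system – human UCH37 enzyme supplied as purified proteasome complex · Incubation – 30 min preincubation with enzyme, 25 min cleavage at room temperature · Detection – AMC fluorescence from Ub-AMC cleavage, excitation 355 nm, emission 460 nm · Benchmarks – no-proteasome wells (full inhibition) and compound-free wells (no inhibition)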
* hit, by the source's call; i = inactive; ? = inconclusive; / = not tested or not shown. Rows were chosen to be rich in hits. Some 4.8% of all compounds tested hit in one or more screens of this group.

SMILES	Calb FLC	NLRP3 yeast inh	ATG4B inh	ALR H2O2 inh	NALP1 yeast inh	UCH37 DUB inh
Cc1ccccc1NN=Cc1c(C)nc2ccccn12	/	/	/	/	/	-19
CN(C)S(=O)(=O)c1ccc(-c2csc(NN=Cc3ccc(O)cc3)n2)cc1	/	/	/	/	/	-18
COC(=O)C(=NOCc1ccc(C#N)cc1)c1c(C)nn(C)c1C	/	/	/	/	/	5
COC(=O)c1ccc(C(=O)NC2CCSc3ccccc32)cc1 (configuration not stated)	0	36	-5	-3	-15	3
CN(C)C(=O)Nc1ccccc1CC[N+](=O)[O-]	-11	5	4	/	-4	5
Cc1ccc(-c2nc(CSCC(=O)N3CCN(C(=O)c4ccco4)CC3)c(C)o2)cc1	1	19	-3	99*	-6	2
COC(=O)c1ccccc1NC(=S)NC(=O)c1ccccc1	-4	5	-2	98*	8	-1
COc1cc(/C=N/NS(=O)(=O)c2ccc3ccccc3c2)ccc1OCCN1CCOCC1	5	7	-7	99*	25	/
COc1ccc(-c2csc(Nc3ccc(S(=O)(=O)Nc4cc(C)on4)cc3)n2)cc1C	-18	7	5	99*	9	-2
CCCC(=O)NC(c1ccccc1Cl)c1ccc2cccnc2c1O (configuration not stated)	83*	13	3	2	4	/
Cc1ccc(S(=O)(=O)NN=Cc2cn(C)nc2C)cc1	/	/	/	/	/	2
CCOc1ccc(S(=O)(=O)NCCC(=O)NCCc2ccc(OCC)c(OCC)c2)cc1	-6	7	-5	3	/	2
CC(C)(C)c1nnc2sc(SCCN3C(=O)c4ccccc4C3=O)nn2c1=O	-3	11	-1	99*	7	6
COc1ccccc1N1CCN(N=Cc2ccc(C(=O)O)cc2)CC1	/	/	/	/	/	2
O=C(CCCCCNC(=O)c1ccccc1)NN=Cc1ccccc1	/	/	/	/	/	4
COc1ccccc1CNC(=O)CSc1ccc(Br)cc1	2	27	0	/	34	2
CCCc1[nH]nc2c1C(c1ccoc1)C(C#N)=C(N)O2 (configuration not stated)	7	5	-4	41	58*	5
O=C(Oc1c(CN2CCOCC2)cc(Cl)c2cccnc12)c1ccccc1	118*	28	-2	-16	6	3
Cc1ccc(NC2=C([N+](=O)[O-])CS(=O)(=O)C2)cc1	0	18	11	2	5	7
COc1ccc(-c2cnc(N)nc2-c2ccc(OCc3ccccc3)cc2O)cc1	10	-12	-7	-26	14	0
O=C(CSCc1cccc(F)c1)N1CCN(c2ccccc2)CC1	-3	23	9	98*	8	3
NC(=O)c1ccnc2c(O)cccc12	/	12	-7	-1	/	-1
CCc1c(C)[nH]n(-c2ccc(Oc3ccccc3)c(S(=O)(=O)O)c2)c1=O	/	6	3	99*	-7	4
CC(=O)Nc1ccc(NC(=O)CSc2nnnn2-c2ccc(F)cc2)cc1	3	4	2	98*	28	4
Cc1nn(C)c(-c2n[nH]c(=S)n2Cc2ccco2)c1Cl	-1	6	6	33	10	5
SMILES	Calb FLC	NLRP3 yeast inh	ATG4B inh	ALR H2O2 inh	NALP1 yeast inh	UCH37 DUB inh
Oc1c(C=Nc2ccc(Cl)cn2)sc2ccccc12	0	21	35	-29	0	5
CC(NC(=O)c1ccco1)C(=O)N1CCc2ccccc2C1 (configuration not stated)	-4	13	-1	-1	43*	5
O=C(O)Cn1cc(C(=S)N2CCOCC2)c2ccccc21	-6	19	-1	98*	3	4
Cc1sc(N)nc1-c1c(C)n(C)c2ccccc12	-7	13	-12	99*	0	4
Cn1nnnc1Sc1ncnc2scc(-c3ccc[nH]3)c12	/	14	-1	94*	/	1
Cc1ccc(CC(=O)O/N=C(\N)c2cccc([N+](=O)[O-])c2)cc1	22	7	-6	-3	20	4
CC(=NNc1ccc(Cl)c(C(=O)O)c1)c1cccc([N+](=O)[O-])c1	/	/	/	/	/	12
Cc1ccc(SC(=O)COc2ccccc2C)cc1	-6	11	8	99*	7	4
C=CCN1C(=O)C(Cc2ccccc2)SC1=NN=Cc1cccs1 (configuration not stated)	/	/	/	/	/	-1
COc1ccccc1C1C2=C(N=c3sc(=Cc4cccc(OCC(=O)O)c4)c(=O)n31)c1ccccc1CC2 (configuration not stated)	/	/	/	/	/	12
COCCCNC(=S)N1CCN(c2ccccc2)CC1	-5	32	-1	97*	-11	4
COc1ccc(N2Cc3ccc(C(=O)N/N=C\c4ccc(O)cc4O)cc3C2)cc1	93*	2	/	/	-16	/
Cc1cc(C)n2nc(C(=O)N/N=C/c3ccc(Cl)cc3)nc2n1	-1	2	-5	-5	-1	/
CC1(C)Cc2c(sc(N=CN3CCCC3)c2C#N)C(C)(C)N1	/	/	/	/	/	8
CCN(CC)c1ccc(/C=N/NC(=O)c2ccc3nc[nH]c3c2)cc1	-2	3	-11	99*	17	/
CCCC(=NNC(=O)c1csc(C)c1C)c1ccc(Cl)s1	/	/	/	/	/	4
Cc1cc(=O)oc2cc3c(cc12)OCCN3	-1	-7	2	97*	-4	i
COc1cc(CO)cc(-c2cc(CO)cc(OC)c2OC)c1OC	8	7	-6	-1	26	26*
CC1CCN(S(=O)(=O)c2ccc(C(=O)Nc3nnc(-c4ccco4)o3)cc2)CC1	21	1	8	9	2	7
CN1CCSc2ccc(C(=O)Nc3cc(F)ccc3F)cc21	22	42	-7	10	2	-177
CCOC(=O)Cc1csc(C(=NO)C(N)=O)n1	/	/	/	/	/	3
COc1ccc(-c2nc(CS(=O)CC(=O)N3CCN(C)CC3)c(C)o2)cc1OC (configuration not stated)	1	-12	-3	99*	29	-3
CC1=C(C)CS(=O)N(S(=O)(=O)c2ccc(Cl)cc2)C1 (configuration not stated)	-4	-16	5	99*	2	/
c1cnc(SCCOc2ccc3c(c2)CCC3)nc1	101*	22	0	0	-5	5
CSc1nc(-c2ccccc2)nc(N2CCN(C)CC2)c1C(C)=O	17	43	-12	-22	34*	/
COC(=O)NN=Cc1ccccc1OC/C=C/c1ccccc1	/	/	/	/	/	1
Cc1ccc(C)c(S(=O)(=O)NN=Cc2ccc(C(=O)O)cc2)c1	/	/	/	/	/	6
CCc1ccc(-c2nc(CSCC(=O)N3CCN(c4ccccn4)CC3)c(C)o2)cc1	-3	2	-9	85*	5	2
CC(=O)C1=C(O)C(=O)N(c2ccc(O)cc2)C1c1ccc(Cl)cc1 (configuration not stated)	10	4	-10	81*	5	6
CN=C1SC(CC(=O)Nc2sc(C)c(C)c2C(=O)OC)C(=O)N1C (configuration not stated)	10	33	2	-4	2	-1
